Reference: ChEMBL document CHEMBL5705890, “Antitumor activity of an allosteric inhibitor of centromere-associated protein-E” (Proc Natl Acad Sci U S A, 2010)

Columns and labels:
[1] = target: Centromere-associated protein E (Homo sapiens, UniProt Q02224); test: Uncompetitive binding affinity to C-terminal 6-his-tagged CENP-E (2 to 340 residues)(unknown origin) expressed in Escherichia coli BL21(DE3) assessed as apparent inhibition constant in presence of ATP; conditions: read-out: Ki(app)
[2] = system: A-375; test: Anticancer activity against human A-375 cells assessed as cell growth inhibition measured after 72 hrs by DAPI staining based analysis; type: functional
How it was run: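 Cells were seeded and, after 24 h, DNA content was read as T0. Cells were then exposed to varying drug concentrations for a further 72 h (T72). Fixed cells were DAPI-stained and DNA content measured by automated imaging. T72 values were normalized to T0. GI50 is the concentration giving 50% growth inhibition between T0 and Ymax, obtained by curve fitting.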

[3] = system: COLO 201; test: Anticancer activity against human COLO201 cells assessed as cell growth inhibition measured after 72 hrs by DAPI staining based analysis; type: functional
How it was run: (§1)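 Cells seeded, DAPI-stained DNA content of fixed cells read by imaging 24 h after seeding (T0), and again after a further 72 h exposure to a range of drug concentrations (T72). T72 values were normalized to T0. Curve fits gave the concentration producing 50% growth inhibition relative to T0 and Ymax (GI50).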

[4] = system: COLO 205; test: Anticancer activity against human COLO 205 cells assessed as cell growth inhibition measured after 72 hrs by DAPI staining based analysis; type: functional
How it was run: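 Cells were seeded, and DNA content at 24 h after seeding (T0) was read by imaging of fixed, DAPI-stained cells. Cells were then exposed to a range of drug concentrations for a further 72 h (T72) and DNA content was read again. T72 values were normalized to T0, and GI50 was taken from curve fits as the concentration giving 50% growth inhibition relative to T0 and Ymax.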

[5] = system: DBTRG-05MG; test: Anticancer activity against human DBTRG-05MG cells assessed as cell growth inhibition measured after 72 hrs by DAPI staining based analysis; type: functional; how it was run: as §1
[6] = system: EFM-19; test: Anticancer activity against human EFM-19 cells assessed as cell growth inhibition measured after 72 hrs by DAPI staining based analysis; type: functional; how it was run: as §1
[7] = system: ES-2; test: Anticancer activity against human ES2 cells assessed as cell growth inhibition measured after 72 hrs by DAPI staining based analysis; type: functional; how it was run: as §1
[8] = system: HCT-8; test: Anticancer activity against human HCT-8 cells assessed as cell growth inhibition measured after 72 hrs by DAPI staining based analysis; type: functional
[9] = system: HMCB cell line; test: Anticancer activity against human HMCB cells assessed as cell growth inhibition measured after 72 hrs by DAPI staining based analysis; type: functional
[10] = system: HN5; test: Anticancer activity against human HN5 cells assessed as cell growth inhibition measured after 72 hrs by DAPI staining based analysis; type: functional
[11] = system: HuT78; test: Anticancer activity against human HuT78 cells assessed as cell growth inhibition measured after 72 hrs by DAPI staining based analysis; type: functional
[12] = system: NCI-H508; test: Anticancer activity against human NCI-H508 cells assessed as cell growth inhibition measured after 72 hrs by DAPI staining based analysis; type: functional
[13] = system: RPMI-6666; test: Anticancer activity against human RPMI-6666 cells assessed as cell growth inhibition measured after 72 hrs by DAPI staining based analysis; type: functional
[14] = system: SHP77; test: Anticancer activity against human SHP77 cells assessed as cell growth inhibition measured after 72 hrs by DAPI staining based analysis; type: functional
[15] = system: SK-N-DZ; test: Anticancer activity against human SK-N-DZ cells assessed as cell growth inhibition measured after 72 hrs by DAPI staining based analysis; type: functional
[16] = system: SK-NEP-1; test: Anticancer activity against human SK-NEP-1 cells assessed as cell growth inhibition measured after 72 hrs by DAPI staining based analysis; type: functional
[17] = Anticancer activity against human SKO-007 cells assessed as cell growth inhibition measured after 72 hrs by DAPI staining based analysis; type: functional
[18] = system: A101D; test: Anticancer activity against human A101D cells assessed as cell doubling measured for 72 hrs by DAPI staining based analysis; type: functional
[19] = system: A549; test: Anticancer activity against human A549 cells assessed as cell doubling measured for 72 hrs by DAPI staining based analysis; type: functional
[20] = system: BeWo; test: Anticancer activity against human BeWo cells assessed as cell doubling measured for 72 hrs by DAPI staining based analysis; type: functional
[21] = system: BFTC-905; test: Anticancer activity against human BFTC-905 cells assessed as cell doubling measured for 72 hrs by DAPI staining based analysis; type: functional
[22] = Anticancer activity against human C4-1 cells assessed as cell doubling measured for 72 hrs by DAPI staining based analysis; type: functional
[23] = system: CCF-STTG1; test: Anticancer activity against human CCF-STTG1 cells assessed as cell doubling measured for 72 hrs by DAPI staining based analysis; type: functional
How it was run: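 Cell-growth inhibition in 384-well plates. DNA content of fixed cells stained with DAPI was read by automated imaging 24 h after seeding (T0) and again after a further 72 h exposure to varying drug concentrations (T72). T72 values were normalized to T0, and curves were fitted to give the concentration causing 50% growth inhibition relative to T0 and Ymax (GI50).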

[24] = system: HCC70; test: Anticancer activity against human HCC70 cells assessed as cell doubling measured for 72 hrs by DAPI staining based analysis; type: functional
[25] = system: HeLa; test: Anticancer activity against human HeLa cells assessed as cell doubling measured for 72 hrs by DAPI staining based analysis; type: functional
[26] = system: HT-1080; test: Anticancer activity against human HT-1080 cells assessed as cell doubling measured for 72 hrs by DAPI staining based analysis; type: functional
[27] = system: HuP-T4; test: Anticancer activity against human HuP-T4 cells assessed as cell doubling measured for 72 hrs by DAPI staining based analysis; type: functional
[28] = system: LOX IMVI; test: Anticancer activity against human LOX IMVI cells assessed as cell doubling measured for 72 hrs by DAPI staining based analysis; type: functional
[29] = system: MDA-MB-175-VII; test: Anticancer activity against human MDA-MB-175-VII cells assessed as cell doubling measured for 72 hrs by DAPI staining based analysis; type: functional
[30] = system: NCI-H1299; test: Anticancer activity against human NCI-H1299 cells assessed as cell doubling measured for 72 hrs by DAPI staining based analysis; type: functional
[31] = system: OV-90; test: Anticancer activity against human OV-90 cells assessed as cell doubling measured for 72 hrs by DAPI staining based analysis; type: functional
[32] = system: RPMI-8226; test: Anticancer activity against human RPMI-8226 cells assessed as cell doubling measured for 72 hrs by DAPI staining based analysis; type: functional
[33] = system: SW1088; test: Anticancer activity against human SW1088 cells assessed as cell doubling measured for 72 hrs by DAPI staining based analysis; type: functional
[34] = system: A549; test: Antitumor activity against human A549 cells in xenograft model assessed as difference between median time to endpoint time of treated versus control group at 62.5 mg/kg; type: functional
[35] = system: SK-OV-3; test: Antitumor activity against human SK-OV-3 cells in xenograft model assessed as difference between median time to endpoint time of treated versus control group at 125 mg/kg; type: functional
[36] = system: HCT-116; test: Antitumor activity against human HCT-116 cells in xenograft model assessed as tumor growth delay at 125 mg/kg relative to control; type: functional
[37] = system: SK-OV-3; test: Antitumor activity against human SK-OV-3 cells in xenograft model assessed as tumor growth delay at 62.5 mg/kg relative to control; type: functional

Sequence of Centromere-associated protein E (Q02224 whole entry, the tested form may be a part): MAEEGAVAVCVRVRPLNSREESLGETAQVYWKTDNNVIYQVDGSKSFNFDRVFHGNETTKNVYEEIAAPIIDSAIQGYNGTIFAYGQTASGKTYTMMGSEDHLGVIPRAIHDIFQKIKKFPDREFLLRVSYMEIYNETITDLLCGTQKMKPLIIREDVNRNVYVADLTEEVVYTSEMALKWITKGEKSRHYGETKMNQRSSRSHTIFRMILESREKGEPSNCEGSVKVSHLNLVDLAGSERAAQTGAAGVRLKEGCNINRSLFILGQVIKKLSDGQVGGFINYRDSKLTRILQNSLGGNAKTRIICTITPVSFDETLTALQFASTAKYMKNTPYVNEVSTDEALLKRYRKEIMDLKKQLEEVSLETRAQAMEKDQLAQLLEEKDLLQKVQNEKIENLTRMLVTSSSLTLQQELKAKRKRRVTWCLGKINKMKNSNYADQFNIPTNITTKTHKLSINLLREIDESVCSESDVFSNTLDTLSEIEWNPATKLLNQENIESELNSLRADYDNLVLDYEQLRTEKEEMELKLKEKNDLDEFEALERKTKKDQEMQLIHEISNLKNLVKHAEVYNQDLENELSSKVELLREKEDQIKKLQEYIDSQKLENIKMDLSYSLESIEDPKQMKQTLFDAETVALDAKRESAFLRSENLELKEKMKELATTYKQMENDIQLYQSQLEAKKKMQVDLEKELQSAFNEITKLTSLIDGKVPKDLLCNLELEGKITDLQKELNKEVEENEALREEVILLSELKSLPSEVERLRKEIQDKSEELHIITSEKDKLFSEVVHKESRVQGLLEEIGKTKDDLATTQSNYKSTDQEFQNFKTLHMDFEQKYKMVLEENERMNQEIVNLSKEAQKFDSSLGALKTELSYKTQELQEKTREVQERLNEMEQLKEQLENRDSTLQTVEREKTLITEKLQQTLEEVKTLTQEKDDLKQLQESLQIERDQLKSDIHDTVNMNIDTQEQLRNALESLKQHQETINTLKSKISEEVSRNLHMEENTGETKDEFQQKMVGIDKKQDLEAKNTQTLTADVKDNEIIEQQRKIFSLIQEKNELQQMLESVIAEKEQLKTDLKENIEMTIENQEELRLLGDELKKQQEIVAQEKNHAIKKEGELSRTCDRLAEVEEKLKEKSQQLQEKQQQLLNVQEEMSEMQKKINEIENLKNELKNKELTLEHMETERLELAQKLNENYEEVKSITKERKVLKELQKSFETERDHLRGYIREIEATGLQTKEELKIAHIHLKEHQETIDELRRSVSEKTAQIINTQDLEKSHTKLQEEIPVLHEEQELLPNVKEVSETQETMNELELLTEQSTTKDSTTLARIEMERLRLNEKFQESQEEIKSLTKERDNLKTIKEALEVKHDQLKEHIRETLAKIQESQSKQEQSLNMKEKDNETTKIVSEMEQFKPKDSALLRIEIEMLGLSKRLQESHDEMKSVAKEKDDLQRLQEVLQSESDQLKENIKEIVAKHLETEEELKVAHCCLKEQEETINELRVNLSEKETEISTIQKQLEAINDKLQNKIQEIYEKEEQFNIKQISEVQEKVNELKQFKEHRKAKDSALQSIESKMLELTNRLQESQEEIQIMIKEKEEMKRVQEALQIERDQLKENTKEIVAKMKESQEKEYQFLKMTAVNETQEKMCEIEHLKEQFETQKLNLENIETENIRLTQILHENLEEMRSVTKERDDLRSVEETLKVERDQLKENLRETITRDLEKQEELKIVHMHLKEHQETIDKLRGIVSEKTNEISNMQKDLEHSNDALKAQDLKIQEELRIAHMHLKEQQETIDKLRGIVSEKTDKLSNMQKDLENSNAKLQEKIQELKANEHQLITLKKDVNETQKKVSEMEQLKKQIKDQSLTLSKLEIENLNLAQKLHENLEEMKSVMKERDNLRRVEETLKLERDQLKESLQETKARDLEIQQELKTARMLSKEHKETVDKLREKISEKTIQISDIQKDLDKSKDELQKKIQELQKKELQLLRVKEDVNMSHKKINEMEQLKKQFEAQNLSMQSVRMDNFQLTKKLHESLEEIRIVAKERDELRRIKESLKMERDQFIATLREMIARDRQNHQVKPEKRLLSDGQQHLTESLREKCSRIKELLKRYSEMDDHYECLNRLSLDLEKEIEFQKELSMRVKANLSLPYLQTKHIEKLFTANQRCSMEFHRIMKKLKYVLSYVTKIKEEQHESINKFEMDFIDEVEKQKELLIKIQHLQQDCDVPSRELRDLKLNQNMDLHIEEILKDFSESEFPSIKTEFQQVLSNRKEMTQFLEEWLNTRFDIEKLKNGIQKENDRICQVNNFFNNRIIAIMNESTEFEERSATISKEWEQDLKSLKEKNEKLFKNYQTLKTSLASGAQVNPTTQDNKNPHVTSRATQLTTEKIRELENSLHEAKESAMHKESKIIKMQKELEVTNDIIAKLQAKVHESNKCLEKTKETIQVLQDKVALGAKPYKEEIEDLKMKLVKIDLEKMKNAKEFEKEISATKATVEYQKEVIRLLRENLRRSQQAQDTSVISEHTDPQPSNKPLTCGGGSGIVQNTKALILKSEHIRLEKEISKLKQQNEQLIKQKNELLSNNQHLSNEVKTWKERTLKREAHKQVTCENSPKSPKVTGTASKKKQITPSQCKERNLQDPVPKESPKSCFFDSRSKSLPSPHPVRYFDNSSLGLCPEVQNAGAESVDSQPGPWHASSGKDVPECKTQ

## CC(C)Oc1ccc(C(=O)N[C@H](CNC(=O)CN(C)C)Cc2ccc(-c3cn4cccc([C@H](C)O)c4n3)cc2)cc1Cl [GSK-923295A]
[1]
  Ki: 0.0032 µM
[2]
  GI50: 0.026 µM
[3]
  GI50: 0.024 µM
[4]
  GI50: 0.025 µM
[5]
  GI50: 0.017 µM
[6]
  GI50: 0.028 µM
[7]
  GI50: 0.03 µM
[8]
  GI50: 0.035 µM
[9]
  GI50: 0.025 µM
[10]
  GI50: 0.118 µM
[11]
  GI50: 0.04 µM
[12]
  GI50: 0.032 µM
[13]
  GI50: 0.088 µM
[14]
  GI50: 0.086 µM
[15]
  GI50: 0.069 µM
[16]
  GI50: 0.055 µM
[17]
  GI50: 0.06 µM
[18]
  Activity: 1.36
[19]
  Activity: 3.53
[20]
  Activity: 2.95
[21]
  Activity: 3.49
[22]
  Activity: 2.93
[23]
  Activity: 1.2
[24]
  Activity: 1.35
[25]
  Activity: 2.83
[26]
  Activity: 3.05
[27]
  Activity: 1.09
[28]
  Activity: 2.32
[29]
  Activity: 1.15
[30]
  Activity: 2.78
[31]
  Activity: 1.87
[32]
  Activity: 1.96
[33]
  Activity: 2.55
[34]
  Time: 3.7 days
[35]
  Time: >95 days
[36]
  Activity: 37%
[37]
  Activity: 194%
